# In the library only some 0.55% were active in any assay of this set; here they are far more common.
# OXTR potentiator = potentiators of human oxytocin receptor. P30559. CHO-OTR cells, Fluo-8 calcium fluorescence, potentiator mode; 0% = oxytocin EC15, 100% = EC100. activation, % at 3 µM. 320,000 compounds, 0.061% hits. AID 2445;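 active = activation above that plate's cutoff, the mean activation of tested compounds plus 3 SD, cut at about 6.6% in these data, passing the limit was not always enough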;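 note: 100% uses oxytocin at 75 nM as the full agonist control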
#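 test system = CHO-OTR cells, human receptor | compound = single-point 3.0 µM | schedule = 6 min compound pre-incubation at room temperature, 100 s kinetic read | signal = Fluo-8 no-wash calcium dye fluorescence, excitation 470-495 nm, emission 515-575 nm | repeats = single well per compound, singlicate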
# TRPN1 ag = activates the zebrafish TRPN1 channel | 220,000 compounds, 0.18% hits | activation, % at 3 µM | HEK293 zebrafish TRPN1-YFP, Fluo-8 calcium fluorescence; 100% = response to 87 µM carbachol;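 active = activation above its plate's cutoff, the mean activation of test wells on that plate plus 3 SD, cut at about 19% in these data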;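 note: 0% = DMSO alone and 100% = 87 µM carbachol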
#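 System: zebrafish TRPN1-YFP in HEK293 cells / Dosing: 3 µM single point / Timing: dye loading 1 h at 37 °C, then 30 min room temperature / Signal: Fluo-8 calcium fluorescence, excitation 470-495 nm, emission 515-575 nm / Read-out basis: percent activation from peak over basal fluorescence ratio, control-normalized / Control set: high carbachol 87 µM, low DMSO alone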
# OXTR agonist = human OXTR agonism | P30559 | activation, % at 3 µM | CHO-OTR cells, Fluo-8 calcium fluorescence; normalized: DMSO 0%, oxytocin 100% | AID 2435 | 320,000 compounds, 0.32% hits;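 active = activation above the mean of all tested compounds plus 3 SD, cutoff set per screening run, cut at about 20% in these data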;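 note: peak over basal fluorescence ratio from a 100 s FLIPR kinetic read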
# TRPML3 agonist = human mucolipin-3 channel agonism | Q8TDD5 | HEK293 TRPML3-YFP, Fluo-8 calcium fluorescence; 100% = the carbachol control signal | activation, % at 3 µM | 220,000 compounds, 0.29% hits;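 active = activation above its plate's cutoff, the mean activation of the plate's test wells plus 3 SD, cut at about 12% in these data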;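 note: 0% = DMSO only wells and 100% = carbachol wells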
#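 Material: TRPML3-YFP stable HEK293 cells | Dosing: One concentration, 3 µM nominal, 0.3% DMSO | Timing: 125 s total fluorescence read per well | Technique: Fluo-8 calcium dye fluorescence, ex 470-495, em 515-575 nm | Measure: Percent activation from peak-to-basal fluorescence ratio, scaled between DMSO and carbachol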
# V1aR counter = counter-screen for oxytocin receptor agonists: human V1a receptor agonists. CHO-V1R cells, Fluo-8 calcium fluorescence, agonist mode; 0% DMSO, 100% 3 nM vasopressin. 320,000 compounds, 0.25% hits. AID 2797. P37288. activation, % at 3 µM;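 active = activation above the mean activation of all tested compounds plus 3 SD, per screening run, cut at about 20% in these data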;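 note: signal is peak over basal fluorescence ratio across a 100 second FLIPR read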
# Target sequence (P37288 whole entry, looked up): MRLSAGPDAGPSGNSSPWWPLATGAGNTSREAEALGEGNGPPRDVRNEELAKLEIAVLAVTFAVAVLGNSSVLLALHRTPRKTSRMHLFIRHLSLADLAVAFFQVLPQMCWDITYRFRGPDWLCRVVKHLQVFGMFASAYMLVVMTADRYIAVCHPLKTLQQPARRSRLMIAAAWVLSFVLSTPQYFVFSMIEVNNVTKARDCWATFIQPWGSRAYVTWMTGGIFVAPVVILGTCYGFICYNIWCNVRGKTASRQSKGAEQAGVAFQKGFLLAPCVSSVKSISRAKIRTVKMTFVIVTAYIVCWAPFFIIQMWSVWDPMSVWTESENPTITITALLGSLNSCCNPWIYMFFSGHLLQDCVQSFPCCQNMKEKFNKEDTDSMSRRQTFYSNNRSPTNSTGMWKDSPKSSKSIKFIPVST
# TRPN1 ag 2 = activates zebrafish TRPN1, counter-screen for TRPML3 agonists; activation, % at 3 µM; 310 compounds, 10% hits; AID 1525; HEK293 zebrafish TRPN1-YFP, Fluo-8 calcium fluorescence; scaled: carbachol wells 100%, DMSO wells 0%; shares compounds with TRPML3 agonist;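 active = mean activation over replicates above a set limit taken from the earlier TRPN1 channel primary screen, cut at about 19% in these data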;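 note: 100% = carbachol and 0% = 0.3% DMSO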
# TRPML3 confirm = human TRPML3 agonism, confirmation | activation, % at 3 µM | HEK293 TRPML3-YFP, Fluo-8 calcium fluorescence; 100% set by carbachol, 0% by DMSO | shares compounds with TRPML3 agonist | 310 compounds, 80% hits;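 active = activation above a set limit derived from the earlier primary screen, cut at about 12% in these data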
# An asterisk follows results filed as active; / = no result shown.
SMILES,OXTR potentiator,TRPN1 ag,OXTR agonist,TRPML3 agonist,V1aR counter,TRPN1 ag 2,TRPML3 confirm
Cc1cc(C)cc(N(CC(=O)N2CCOCC2)S(=O)(=O)c2ccccc2)c1,-15.0,0.8,0.1,34.8*,-0.5,0.1,46.0*
O=C(COC(=O)c1ccc(F)c(S(=O)(=O)N2CCOCC2)c1)Nc1ccc2[nH]c(=O)[nH]c2c1,-8.4,/,0.3,/,0.0,/,/
O=C1c2ccccc2S(=O)(=O)c2cc(N3CCc4ccccc4C3)ccc21,-7.0,/,1.3,/,1.5,/,/
Nc1ccccc1N=Cc1ccc(-c2cccc(Cl)c2)o1,-1.6,1.0,-2.1,0.3,0.3,/,/
N#C/C(=N/Nc1ccccc1[N+](=O)[O-])C(N)=S,-19.1,13.4,19.5,11.9*,14.7,19.8*,7.7
CC(=O)NNC(=S)NC(=O)c1ccc(C)cc1,-5.1,0.4,-0.9,0.4,0.6,/,/
CCOc1ccccc1N1CCN(S(=O)(=O)c2ccc(Cl)s2)CC1,-6.3,-1.3,-1.5,37.5*,-0.5,-2.2,27.0*
Cc1cccc2cc(-c3nc4ccc(C(=O)O)cc4[nH]3)c(=O)oc12,-7.8,/,1.0,/,0.0,/,/
CCOC(=O)c1cc(C#N)c(Nc2ccc(C)cc2)nc1C(F)(F)F,-4.4,0.4,-1.1,0.6,0.9,/,/
O=c1cc(C(F)(F)F)[nH]c2c(C(F)(F)F)cccc12,-18.9,5.0,15.7,14.6*,14.0,29.0*,12.5*
Cc1cccc(N2C(=O)C(Oc3ccc(Cl)cc3Cl)C2C=O)c1C (stereo unspecified),-6.9,4.7,8.0,2.3,11.6,/,/
Cc1ccc(C2=CC(c3ccc(N(C)C)cc3)n3nnnc3N2)cc1 (stereo unspecified),-7.0,14.5,7.0,17.7*,9.9,2.2,0.2
Cc1cc(/C=C2\SC(N)=NC2=O)c(C)n1-c1ccc(F)cc1,-9.7,1.9,-1.1,1.4,0.0,/,/
O=S(=O)(Nc1ccccc1N1CCCCC1)c1cccs1,-1.1,-1.6,-4.3,14.1*,-1.6,-2.1,33.2*
NC(=O)c1ccccc1NC(=O)c1ccccc1Cl,0.0,-0.5,1.2,0.5,-0.1,/,/
Cc1ccc(C)c(S(=O)(=O)N2CCCCC2CCNC(=O)C(=O)NCc2ccco2)c1 (stereo unspecified),-11.2,/,-1.6,/,1.3,/,/
COC(C[C@@H]1O[C@H]1[C@H](O)[C@@H](C)OCc1ccccc1)OC,-4.2,/,-1.2,/,-0.1,/,/
O=C(c1ccccc1)c1ccc(O)cc1O,-7.4,17.8,23.5*,17.7*,30.2*,11.1,7.8
COc1ccc(/C(C)=N/NC(=O)c2ccc(NS(=O)(=O)c3cccs3)cc2)cc1,0.7,-0.1,0.6,0.1,1.1,/,/
O=C1c2ccccc2CCCC12N=NCC2c1cccc2ccccc12 (stereo unspecified),-8.5,-1.7,1.4,56.1*,-0.9,-1.6,66.9*
O=c1cc(C(F)(F)F)[nH]c2ccc(OC(F)(F)F)cc12,-21.1,16.8,16.2,11.8*,8.5,26.4*,9.0
Cc1ccc(N(C)S(=O)(=O)c2ccc(C)cc2)cc1,-0.1,-1.1,-0.4,48.6*,-0.1,-2.6,25.4*
COc1ccc(CN2CC[C@H]3C=CC[C@@H](C(=O)Nc4ccc(Cl)c(C(F)(F)F)c4)[C@H]3C2=O)cc1OC,-8.8,/,-0.8,/,0.4,/,/
CCOc1cc(/C=C2\SC(=S)N(C(C(=O)O)c3ccccc3)C2=O)ccc1O (stereo unspecified),-34.4,14.4,37.9*,13.4*,32.3*,33.3*,15.2*
Cc1ccc(S(=O)(=O)N(C)c2ccccc2)cc1,-7.7,-1.6,-2.4,16.6*,-1.6,-2.3,6.8

# Bioassay records deposited in PubChem BioAssay by The Scripps Research Institute Molecular Screening Center.
